Measurements taken from ChEMBL document CHEMBL1949651, “Hamamelitannin from witch hazel (Hamamelis virginiana) displays specific cytotoxic activity against colon cancer cells” (J Nat Prod, 2012).
Converted amounts (≈) assume the structure as drawn. The source made the active and inactive calls. The calls are words filed in the database; no cut-off is given here.

Key:
HT-29 [1] = assay: Induction of H2O2 production in human HT-29 cells at 100 ug/ml after 72 hrs by ferrous oxidation xylenol orange assay in presence of catalase; assay type: functional, cell-based
HT-29 [2] = assay: Induction of H2O2 production in human HT-29 cells at 100 ug/ml after 72 hrs by ferrous oxidation xylenol orange assay; assay type: functional, cell-based
HT-29 [3] = assay: Induction of apoptosis in human HT-29 cells assessed as apoptotic cells at IC50 after 72 hrs by annexin V/propidium iodide-based flow cytometry; assay type: functional
Method in brief: (§1)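 HT29 seeded, treated 72 h and harvested as for cell cycle; staurosporine 1 μM as control. Annexin+/PI− early apoptotic; annexin+/PI+ and annexin−/PI+ late apoptotic/necrotic; three separate experiments.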

[4] = Antiproliferative activity against human NCM460 cells after 72 hrs by MTT assay; assay type: cell-based; details: NCM460, 72 h
Method in brief: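 NCM460 normal colon mucosa epithelial cells in M3Base with 10% heat-inactivated FCS plus 2.5 mM D-glucose (5 mM final); 1 × 10^4 cells/well, 24 h at 37 °C, graded concentrations for 72 h. MTT 1 h, DMSO-dissolved formazan read at 550 nm; IC50 from dose–viability curves; three independent experiments.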

HT-29 [5] = assay: Antiproliferative activity against human HT-29 cells after 72 hrs by MTT assay; assay type: functional, cell-based; details: HT-29, 72 h
Method in brief: (§2)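 HT29 (ATCC HTB-38) in DMEM with 10% heat-inactivated FCS, 0.1% streptomycin/penicillin; 3 × 10^3 cells/well, 24 h at 37 °C, then graded concentrations in fresh medium for 72 h, optionally with bovine liver catalase (100 U/mL). MTT (1 mg/mL in PBS) 1 h, formazan dissolved in DMSO, absorbance 550 nm; IC50 from dose–viability curves; three independent experiments.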

HT-29 [6] = assay: Antiproliferative activity against human HT-29 cells after 72 hrs by MTT assay in presence of H2O2 scavenger catalase; assay type: functional, cell-based; details: HT-29, 72 h; method in brief: as §2
HT-29 [7] = assay: Cell cycle arrest in human HT-29 cells assessed as accumulation at S phase at IC50 after 72 hrs by propidium iodide staining based flow cytometry; assay type: functional
Method in brief: (§3)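 HT29 seeded 87 × 10^3 cells/well, 24 h at 37 °C, treated 72 h; hydroxyurea 1 mM as standard. Trypsinized cells stained in Tris-buffered saline with 50 μg/mL PI, 10 μg/mL DNase-free RNase, 0.1% Igepal CA-630, 1 h at 4 °C dark; flow cytometry at 488 nm; normalized G1/S/G2 percentages, three separate experiments.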

[8] = Antioxidant activity against HNTTM assessed per micromol of radical after 7 hrs by UV spectrophotometry; assay type: functional
Method in brief: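 Polyphenols (2–62 μM, fresh) mixed 1:1 by volume with HNTTM (120 μM) in deoxygenated CHCl3–MeOH (2:1); 7 h at room temperature in the dark, absorbance at 384 nm. Percentage absorbance loss plotted against sample over initial radical micromoles; dose–response curve per sample, EC50 and ARP reported; three independent determinations.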

[9] = Antioxidant activity against TNPTM assessed per micromol of radical after 48 hrs by UV spectrophotometry; assay type: functional
Method in brief: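 As for HNTTM but with TNPTM radical, sample range 10–120 μM, 48 h incubation, absorbance at 378 nm; percentage absorbance loss versus sample over initial radical micromoles, dose–response curve, EC50 and ARP; three independent determinations.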

HT-29 [10] = assay: Induction of apoptosis in human HT-29 cells assessed as necrotic cells at IC50 after 72 hrs by annexin V/propidium iodide-based flow cytometry; assay type: functional; method in brief: as §1
[11] = test system: Radical scavenging activity; assay: Antioxidant activity against DPPH assessed per micromol of radical after 30 mins by UV spectrophotometry; assay type: functional
Method in brief: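 DPPH radical in solution; 30 min at room temperature in the dark, absorbance at 517 nm. Percentage absorbance loss [(1 − A/A0) × 100] plotted against sample amount over initial DPPH concentration; three independent determinations per point.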

HT-29 [12] = assay: Cell cycle arrest in human HT-29 cells assessed as reduction of cells at G2 phase at IC50 after 72 hrs by propidium iodide staining based flow cytometry; assay type: functional; method in brief: as §3
HT-29 [13] = assay: Cell cycle arrest in human HT-29 cells assessed as reduction of cells at G1 phase at IC50 after 72 hrs by propidium iodide staining based flow cytometry; assay type: functional; method in brief: as §3

SMILES	Activity (HT-29 [1])	Activity (HT-29 [2])	Activity (HT-29 [3]) [%]	IC50 [4] [µg/mL]	IC50 (HT-29 [5]) [µg/mL]	IC50 (HT-29 [6]) [µg/mL]	Activity (HT-29 [7]) [%]	EC50 [8] [µg/µmol]	EC50 [9] [µg/µmol]	Activity (HT-29 [10]) [%]	EC50 [11] [µg/µmol]	Activity (HT-29 [12])	Activity (HT-29 [13])
O=C(O[C@@H]1Cc2c(O)cc(O)cc2O[C@@H]1c1cc(O)c(O)c(O)c1)c1cc(O)c(O)c(O)c1	inactive	Dose-dependent effect	–	–	–	–	–	–	–	–	–	–	–
O=C(OC[C@H]1OC(O)[C@@](O)(COC(=O)c2cc(O)c(O)c(O)c2)[C@@H]1O)c1cc(O)c(O)c(O)c1 (stereo partly specified) [HAMAMELITANNIN]	inactive	Dose-dependent effect	26	> 100	20 (≈ 41.3 µM)	13	16	71.2	116	14	27.8	–	–
O=C(OC[C@H]1O[C@@H](OC(=O)c2cc(O)c(O)c(O)c2)[C@H](OC(=O)c2cc(O)c(O)c(O)c2)[C@@H](OC(=O)c2cc(O)c(O)c(O)c2)[C@@H]1OC(=O)c1cc(O)c(O)c(O)c1)c1cc(O)c(O)c(O)c1 [PENTAGALLOYL GLUCOSE]	inactive	Dose-dependent effect	11	23 (≈ 24.5 µM)	28 (≈ 29.8 µM)	34	8	54.8	2400	5	23.8	Active	Active
